Data taken from ChEMBL document CHEMBL1148429, “Penicillin-derived inhibitors that simultaneously target both metallo- and serine-beta-lactamases” (Bioorg Med Chem Lett, 2004).
≈ marks a conversion by molar mass, not a printed value.

How the values were obtained:
Beta-lactamase TEM = Beta-lactamase TEM (Escherichia coli, UniProt P62593); assay: Beta-Lactamase inhibitory activity against representative class A (TEM-1) serine enzyme
Method in brief: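 Serine β-lactamase assay: inhibitor preincubated with enzyme for 4 min in 100 µL, then an aliquot transferred into dilute nitrocefin substrate (1 mL final). IC50 is expressed as the inhibitor concentration in the 100 µL incubation, from multiple experiments.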

[1] = target: T1, Metallo-beta-lactamase type 2 (Bacillus cereus, UniProt P14488); assay: Inhibition of class B (BCII) metallo-beta-lactamase representative enzyme
T1 sequence (P14488 whole entry): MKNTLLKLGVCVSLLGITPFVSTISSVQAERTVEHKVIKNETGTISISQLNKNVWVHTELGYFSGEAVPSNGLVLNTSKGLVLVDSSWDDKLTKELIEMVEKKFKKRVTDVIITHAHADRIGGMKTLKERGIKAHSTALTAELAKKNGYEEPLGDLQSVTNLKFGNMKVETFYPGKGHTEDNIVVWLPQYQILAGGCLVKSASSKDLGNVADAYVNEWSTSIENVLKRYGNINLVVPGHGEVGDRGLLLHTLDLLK
Method in brief: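 BCII metallo-β-lactamase assay: inhibitor and enzyme incubated together for 4 min in 970 µL, then concentrated nitrocefin added to 1 mL final volume. IC50 determined from nitrocefin hydrolysis.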

[2] = target: Beta-lactamase TEM (Escherichia coli) (UniProt P62593); assay: Beta-Lactamase inhibitory activity against representative class A (TEM-1) serine enzyme from Escherichia coli ATCC 35218 in presence of Piperacillin
Method in brief: (§1)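 MIC of piperacillin against β-lactamase-producing strains, with the piperacillin concentration varied and the inhibitor held constant at […].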

Staphylococcus aureus [3] = assay: Antibacterial activity was determined against the Staphylococcus aureus ATCC 29213 in presence of Piperacillin; assay type: functional; method in brief: as §1
[4] = target: Beta-lactamase (Escherichia coli K-12) (UniProt P00811)
Beta-lactamase L1 = Beta-lactamase L1 (Stenotrophomonas maltophilia, UniProt P52700); assay: Beta-Lactamase Inhibition of metallo-beta-lactamase representative class B (L1) enzyme
Method in brief: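 For the metallo enzyme, inhibitor and enzyme were preincubated for 4 min. Concentrated nitrocefin was then added to give the final assay volume, and IC50 was determined.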

Pseudomonas aeruginosa [5] = assay: Synergistic activity against SPM-1 beta lactamase produced by Pseudomonas aeruginosa in presence of Piperacillin and compound 48; S = susceptible
[6] = Synergistic activity against VIM-7 beta lactamase produced by Escherichia coli in presence of Piperacillin and Tazobactam; assay type: functional, plasmodium aeruginosa; settings: Pseudomonas aeruginosa
Method in brief: (§2)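 Synergy with piperacillin against metallo-β-lactamase-producing strains (IMP-1; SPM-1, VIM-1 or VIM-7 carriers). The initial screen used […] at a 1:1 antibiotic:inhibitor ratio. Inhibitor was tested with tazobactam or DVR-II-183 added as a serine β-lactamase inhibitor, or without one.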

[7] = Synergic activity against IMP-1 beta lactamase produced by Escherichia coli in presence of Piperacillin and DVRII183; assay type: functional; method in brief: as §2
Pseudomonas aeruginosa [8] = assay: Synergistic activity against VIM-7 beta lactamase produced by Pseudomonas aeruginosa in presence of Piperacillin and compound 48; R = Resistant
Pseudomonas aeruginosa [9] = assay: Synergistic activity against VIM-7 beta lactamase produced by Pseudomonas aeruginosa in presence of Piperacillin; R = Resistant
[10] = Synergistic activity against VIM-1 beta lactamase produced by Escherichia coli in presence of Piperacillin and Tazobactam; assay type: functional, plasmodium aeruginosa; settings: Pseudomonas aeruginosa; method in brief: as §2
[11] = Synergistic activity against VIM-1 beta lactamase produced by Pseudomonas aeruginosa in presence of Piperacillin and DVRII183
[12] = Synergic activity against IMP-1 beta lactamase produced by Escherichia coli in presence of Piperacillin; assay type: functional; method in brief: as §2
[13] = Synergistic activity against SPM-1 beta lactamase produced by Pseudomonas aeruginosa in presence of Piperacillin and Tazobactam
[14] = Synergic activity against IMP-1 beta lactamase produced by Escherichia coli in presence of Piperacillin and Tazobactam; assay type: functional; method in brief: as §2
Pseudomonas aeruginosa [15] = assay: Synergistic activity against VIM-1 beta lactamase produced by Pseudomonas aeruginosa in presence of Piperacillin and Tazobactam; R = Resistant
Escherichia coli [16] = assay: Synergic activity against IMP-1 beta lactamase produced by Escherichia coli in presence of Piperacillin; S = susceptible; assay type: functional; method in brief: as §2
[17] = Synergistic activity against VIM-7 beta lactamase produced by Escherichia coli in presence of Piperacillin; assay type: functional, plasmodium aeruginosa; settings: Pseudomonas aeruginosa
[18] = Synergistic activity against VIM-1 beta lactamase produced by Pseudomonas aeruginosa in presence of Piperacillin
[19] = Synergistic activity against SPM-1 beta lactamase produced by Pseudomonas aeruginosa in presence of Piperacillin
Pseudomonas aeruginosa [20] = assay: Synergistic activity against SPM-1 beta lactamase produced by Pseudomonas aeruginosa in presence of Piperacillin and Tazobactam; S = susceptible
Pseudomonas aeruginosa [21] = assay: Synergistic activity against VIM-1 beta lactamase produced by Pseudomonas aeruginosa in presence of Piperacillin and compound 48; S = susceptible
Pseudomonas aeruginosa [22] = assay: Synergistic activity against SPM-1 beta lactamase produced by Pseudomonas aeruginosa in presence of Piperacillin; S = susceptible
Pseudomonas aeruginosa [23] = assay: Synergistic activity against VIM-1 beta lactamase produced by Pseudomonas aeruginosa in presence of Piperacillin; R = Resistant
Escherichia coli [24] = assay: Synergic activity against IMP-1 beta lactamase producing Escherichia coli in presence of Piperacillin and compound 48; S = susceptible; assay type: functional; method in brief: as §2
[25] = Synergistic activity against SPM-1 beta lactamase produced by Pseudomonas aeruginosa in presence of Piperacillin and DVRII183
Pseudomonas aeruginosa [26] = assay: Synergistic activity against VIM-7 beta lactamase produced by Pseudomonas aeruginosa in presence of Piperacillin and Tazobactam; R = Resistant
[27] = Synergistic activity against VIM-7 beta lactamase produced by Escherichia coli in presence of Piperacillin and DVRII183; assay type: functional, plasmodium aeruginosa; settings: Pseudomonas aeruginosa; method in brief: as §2
Escherichia coli [28] = assay: Synergic activity against IMP-1 beta lactamase produced by Escherichia coli in presence of Piperacillin and Tazobactam; S = susceptible; assay type: functional; method in brief: as §2
Pseudomonas aeruginosa [29] = assay: Synergistic activity against SPM-1 beta lactamase produced by Pseudomonas aeruginosa in presence of Piperacillin and Tazobactam; R = Resistant
[30] = Synergic activity of compound was determined against IMP-1 beta lactamase produced by Escherichia coli; assay type: functional; method in brief: as §2
Staphylococcus aureus [31] = assay: Antibacterial activity was determined against the Staphylococcus aureus ATCC 29213; assay type: functional
[32] = Synergistic activity of compound was determined against SPM-1 beta lactamase produced by Pseudomonas aeruginosa
[33] = target: Beta-lactamase TEM (Escherichia coli) (UniProt P62593); assay: Beta-Lactamase inhibitory activity against represent active class A (TEM-1) serine enzyme from Escherichia coli ATCC 35218
[34] = Synergistic activity of compound was determined against VIM-7 beta lactamase produced by Pseudomonas aeruginosa
[35] = Synergistic activity of compound was determined against […]; assay type: functional, plasmodium aeruginosa; settings: Pseudomonas aeruginosa; method in brief: as §2

Sequence of Beta-lactamase L1 (P52700 whole entry): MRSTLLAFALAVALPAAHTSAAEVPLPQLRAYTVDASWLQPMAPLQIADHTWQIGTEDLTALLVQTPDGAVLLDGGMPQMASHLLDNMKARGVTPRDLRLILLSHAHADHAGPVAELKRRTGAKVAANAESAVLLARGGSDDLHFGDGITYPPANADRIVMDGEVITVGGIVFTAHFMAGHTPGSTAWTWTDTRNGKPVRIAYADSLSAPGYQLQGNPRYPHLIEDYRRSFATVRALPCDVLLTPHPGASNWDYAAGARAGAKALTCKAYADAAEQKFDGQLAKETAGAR
Sequence of Beta-lactamase (Escherichia coli K-12) (P00811 whole entry): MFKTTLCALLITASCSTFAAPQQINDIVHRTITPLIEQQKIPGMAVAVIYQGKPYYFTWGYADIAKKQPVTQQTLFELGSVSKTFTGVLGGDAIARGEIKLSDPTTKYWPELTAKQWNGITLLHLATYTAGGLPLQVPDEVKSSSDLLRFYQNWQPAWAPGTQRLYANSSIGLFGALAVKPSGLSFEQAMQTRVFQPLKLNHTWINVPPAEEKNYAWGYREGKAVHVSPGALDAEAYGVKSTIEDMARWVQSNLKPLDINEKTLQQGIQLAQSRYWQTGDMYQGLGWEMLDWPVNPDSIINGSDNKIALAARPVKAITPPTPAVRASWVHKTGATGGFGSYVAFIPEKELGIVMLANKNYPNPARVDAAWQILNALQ
Sequence of Beta-lactamase TEM (Escherichia coli) (P62593 whole entry): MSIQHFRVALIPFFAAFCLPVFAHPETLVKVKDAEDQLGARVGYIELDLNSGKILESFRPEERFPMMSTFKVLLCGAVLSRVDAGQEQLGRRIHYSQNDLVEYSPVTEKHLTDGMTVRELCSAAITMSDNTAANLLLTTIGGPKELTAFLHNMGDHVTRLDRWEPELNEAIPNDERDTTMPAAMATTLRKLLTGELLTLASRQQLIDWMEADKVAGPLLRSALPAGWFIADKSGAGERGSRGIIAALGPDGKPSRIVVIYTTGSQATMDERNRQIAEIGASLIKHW
Sequence of Beta-lactamase TEM (P62593 whole entry): as above

With `CC1(C)S[C@@H]2[C@@H](S)C(=O)N2[C@H]1C(=O)O` the IC50 (Beta-lactamase TEM) was 988 µM, the IC50 [1] was 17.2 µM and the MIC [2] was over 128 µg/mL. It also gave an MIC (Staphylococcus aureus [3]) of 8 µg/mL, an MIC [4] of 2 µg/mL (≈ 8.57 µM) and an IC50 (Beta-lactamase L1) of 36.9 µM.

In the case of `CC1(C)[C@H](C(=O)O)N2C(=O)[C@@H](CO)[C@H]2S1(=O)=O`, the IC50 [1] is reported as over 200 µM, the MIC [2] is reported as 1 µg/mL and the MIC (Staphylococcus aureus [3]) is reported as 1 µg/mL. It also gave an MIC [4] of 0.125 µg/mL (≈ 0.475 µM) and an IC50 (Beta-lactamase L1) of 72.3 µM.

For `CC1(C)[C@H](C(=O)O)N2C(=O)[C@@H](CS)[C@H]2S1(=O)=O`, the Activity (Pseudomonas aeruginosa [5]) was “Susceptible”, the MIC [6] was over 128 µg/mL and the IC50 [1] was 1.4 µM. The MIC [7] was 8 µg/mL, the Activity (Pseudomonas aeruginosa [8]) was “Resistant” and the Activity (Pseudomonas aeruginosa [9]) was “Resistant”. The MIC [10] was over 128 µg/mL, the MIC [11] was 128 µg/mL and the MIC [12] was 8 µg/mL. It also gave an MIC [2] of 8 µg/mL, an MIC (Staphylococcus aureus [3]) of 2 µg/mL and an MIC [4] of 0.25 µg/mL (≈ 0.895 µM). For the same compound, the MIC [13] was 64 µg/mL, the MIC [14] was 8 µg/mL and the Activity (Pseudomonas aeruginosa [15]) was “Resistant”. The Activity (Escherichia coli [16]) was “Susceptible”, the MIC [17] was over 128 µg/mL and the MIC [18] was over 128 µg/mL. The MIC [19] was 64 µg/mL, the Activity (Pseudomonas aeruginosa [20]) was “Susceptible” and the Activity (Pseudomonas aeruginosa [21]) was “Susceptible”. The Activity (Pseudomonas aeruginosa [22]) was “Susceptible”, the Activity (Pseudomonas aeruginosa [23]) was “Resistant” and the Activity (Escherichia coli [24]) was “Susceptible”. The MIC [25] was 64 µg/mL, the Activity (Pseudomonas aeruginosa [26]) was “Resistant” and the IC50 (Beta-lactamase L1) was 0.1 µM. For the same compound, the MIC [27] was over 128 µg/mL and the Activity (Escherichia coli [28]) was “Susceptible”.

`CC1(C)S[C@@H]2[C@H](CO)C(=O)N2[C@H]1C(=O)O` gave an IC50 (Beta-lactamase TEM) of 752 µM, an IC50 [1] of over 200 µM and an MIC [2] of over 128 µg/mL. For the same compound, the MIC (Staphylococcus aureus [3]) was 4 µg/mL, the MIC [4] was 4 µg/mL (≈ 17.3 µM) and the IC50 (Beta-lactamase L1) was over 200 µM.

`O=C(O)c1cccc(C(=O)O)n1` [DIPICOLINIC ACID] gave an IC50 [1] of 21.8 µM and an IC50 (Beta-lactamase L1) of 7.8 µM.

`CC1(C)S[C@@H]2[C@@H](CS)C(=O)N2[C@H]1C(=O)O` showed an IC50 [1] of 1.7 µM, an MIC [2] of over 128 µg/mL and an MIC (Staphylococcus aureus [3]) of 4 µg/mL. The MIC [4] was 2 µg/mL (≈ 8.09 µM), the Activity (Pseudomonas aeruginosa [15]) was “Resistant” and the Activity (Pseudomonas aeruginosa [29]) was “Resistant”. For the same compound, the Activity (Pseudomonas aeruginosa [26]) was “Resistant”, the IC50 (Beta-lactamase L1) was 10.9 µM and the Activity (Escherichia coli [28]) was “Susceptible”.

Compound `CCN1CCN(C(=O)N[C@@H](C(=O)N[C@@H]2C(=O)N3[C@@H]2SC(C)(C)[C@@H]3C(=O)O)c2ccccc2)C(=O)C1=O` [PIPERACILLIN] has an MIC [30] of over 128 µg/mL, an MIC (Staphylococcus aureus [31]) of 8 µg/mL (≈ 15.5 µM) and an MIC [32] of over 128 µg/mL. It also gave an MIC [33] of over 128 µg/mL, an MIC [34] of over 128 µg/mL and an MIC [35] of over 128 µg/mL.
